These results are taken from PubChem BioAssay AID651876 (Broad Institute, 2012).

One may read the inhibition as the change of the read-out against control, counted positive when it falls.

The assay addresses Kelch-like ECH-associated protein 1 (Homo sapiens) (UniProt Q14145). As to the kind of experiment: Keap1 Kelch binding to Nrf2 peptide inhibition, confirmation, orthogonal assay for Keap1-Nrf2 interaction inhibitor project, biophysical, competitive SPR, dry powder (AID 651876). The settings on record: stronger effect = higher value. Summed up: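 System – Keap1 Kelch domain, biochemical · Probe or stimulus – biotinylated 16mer Nrf2 peptide captured on streptavidin CM5 surface · Timing – room-temperature preincubation, 25 °C binding · Signal – Double-referenced surface plasmon resonance, initial association-phase slopes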

“And” between values parts separate entries of the source, which are not always exact repeats. Equal entries are not always repeated. The source made the active and inactive calls.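 How the source made its calls: active means inhibition above 20% at 50 µM; inactive means the rest.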

Kelch-like ECH-associated protein 1 (Homo sapiens), sequence (Q14145 whole entry, looked up, the tested form may be a part): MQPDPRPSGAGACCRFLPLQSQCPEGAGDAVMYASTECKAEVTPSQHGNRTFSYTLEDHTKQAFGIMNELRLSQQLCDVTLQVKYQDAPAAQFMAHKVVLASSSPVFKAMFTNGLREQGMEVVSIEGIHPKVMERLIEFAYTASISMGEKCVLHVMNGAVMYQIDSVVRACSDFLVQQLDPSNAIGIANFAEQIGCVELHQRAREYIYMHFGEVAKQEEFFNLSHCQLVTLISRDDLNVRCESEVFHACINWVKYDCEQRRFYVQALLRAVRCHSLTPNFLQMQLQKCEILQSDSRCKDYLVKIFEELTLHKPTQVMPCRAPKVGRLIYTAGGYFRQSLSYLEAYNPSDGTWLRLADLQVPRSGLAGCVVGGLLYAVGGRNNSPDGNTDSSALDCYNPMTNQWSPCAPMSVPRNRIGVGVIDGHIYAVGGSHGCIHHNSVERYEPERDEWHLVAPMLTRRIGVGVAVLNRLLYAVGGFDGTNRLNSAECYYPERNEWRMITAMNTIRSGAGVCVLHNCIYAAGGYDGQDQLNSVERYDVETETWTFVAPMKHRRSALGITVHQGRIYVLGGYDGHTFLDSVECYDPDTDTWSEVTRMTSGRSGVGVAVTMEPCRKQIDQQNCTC

In the case of `Cc1cc(C)c(S(=O)(=O)Nc2nc(C(C(=O)OC(C)C)C(=O)C(F)(F)F)nc3ccccc23)c(C)c1` (stereo not drawn), the inhibition runs as follows: (at 50 µM) 1.9% (inactive); (inhibition, at 5 µM) -4.5%.

`O=C(NC[C@@H]1c2ccccc2CCN1C(=O)[C@@H]1CCCC[C@@H]1C(=O)O)c1ccc(CN2CCOCC2)cc1`: the inhibition is 24.9% (at 50 µM) and -1.2% (inhibition, at 5 µM).

Regarding `O=C(O)C1CCCCC1C(=O)N1CCc2ccccc2C1CN1C(=O)Cc2ccccc2C1=O` (stereo not drawn), the inhibition was 77% (at 50 µM) and 36.6% (inhibition, at 5 µM).

Take `O=C(O)C1CCCCC1C(=O)N1CCc2ccccc2C1CN1C(=O)c2ccccc2S1(=O)=O` (stereo not drawn): the inhibition is, setting by setting: (at 50 µM) 68.1%; (inhibition, at 5 µM) 18.5%.

For `CC(C)OC(=O)C(C(=O)C(F)(F)F)c1cc(NS(=O)(=O)c2ccccc2)c2ccccc2c1O` (stereo not drawn), the inhibition runs as follows: (at 50 µM) 59%; (inhibition, at 5 µM) 12.7%.

For the molecule `O=C(O)c1ccccc1C(=O)N1CCc2ccccc2C1CN1C(=O)c2ccccc2C1=O` (stereo not drawn), the inhibition (at 50 µM) was 9.9% (inactive) and the inhibition (inhibition, at 5 µM) worked out at 1.9%.

Regarding `O=C(NC[C@@H]1c2ccccc2CCN1C(=O)[C@@H]1CCCC[C@@H]1C(=O)O)c1ccc(CCl)cc1`, the inhibition was 22.7% (at 50 µM) and -1% (inhibition, at 5 µM).

On to `Cc1ccc(S(=O)(=O)NNc2nc(C(C(=O)OC(C)C)C(=O)C(F)(F)F)nc3ccccc23)cc1` (stereo not drawn), for which the inhibition is, setting by setting: (at 50 µM) 28.3%; (inhibition, at 5 µM) 4.9%.

For the molecule `Cc1cc(C)c(S(=O)(=O)Nc2cc(C(C(=O)OC(C)C)C(=O)C(F)(F)F)c(O)c3ccccc23)c(C)c1` (stereo not drawn), the inhibition was 105% (at 50 µM) and 79.7% (inhibition, at 5 µM).

Regarding `Cc1ccc(S(=O)(=O)NC(=O)[C@@H]2c3ccccc3CCN2C(=O)[C@@H]2CCCC[C@@H]2C(=O)O)cc1`, the inhibition (inhibition, at 5 µM) is 0.2% and -3.9%.

Take `Cc1ccc(S(=O)(=O)NNc2nc(NCC(N)=O)nc3ccccc23)cc1`: the inhibition by setting is: (at 50 µM) -9.9% (inactive); (inhibition, at 5 µM) -3.5%.

Take `O=C(O)CC(=O)N1CCc2ccccc2C1CN1C(=O)c2ccccc2C1=O` (stereo not drawn): the inhibition by setting is: (at 50 µM) 2.1% (inactive); (inhibition, at 5 µM) -2.4%.
